Measured values from different studies.
Lines come from different studies, so protocols differ.
Target: 3-phosphoinositide-dependent protein kinase 1 (PDPK1, Homo sapiens, UniProt O15530)
Residues used in one study (O15530 1-556): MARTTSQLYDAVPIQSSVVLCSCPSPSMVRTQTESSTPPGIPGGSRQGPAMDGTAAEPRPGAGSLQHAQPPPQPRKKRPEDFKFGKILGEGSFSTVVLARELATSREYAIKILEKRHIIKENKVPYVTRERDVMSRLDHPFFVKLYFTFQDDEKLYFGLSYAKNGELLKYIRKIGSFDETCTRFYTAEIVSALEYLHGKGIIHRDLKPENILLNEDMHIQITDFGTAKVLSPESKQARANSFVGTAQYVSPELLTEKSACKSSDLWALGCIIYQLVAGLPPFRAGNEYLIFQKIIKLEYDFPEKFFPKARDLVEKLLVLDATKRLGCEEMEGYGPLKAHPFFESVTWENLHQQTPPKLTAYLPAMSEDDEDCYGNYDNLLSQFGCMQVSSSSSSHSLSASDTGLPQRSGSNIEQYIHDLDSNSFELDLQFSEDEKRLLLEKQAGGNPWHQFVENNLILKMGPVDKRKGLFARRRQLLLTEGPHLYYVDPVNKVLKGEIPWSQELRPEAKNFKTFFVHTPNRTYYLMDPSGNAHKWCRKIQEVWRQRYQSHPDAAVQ

COc1ccc2oc(-c3ccc4nc(N)oc4c3)c/c(=N\c3ccccc3NC(=O)CCN)c2c1 — remaining binding (binding; 1 µM): 100%
N#Cc1ccc(NC(=O)Nc2ccccc2)cc1 — remaining binding (cell-free assay, competition with immobilised ligand; 25 µM): 100%
Cc1cc(O)c(-c2ccc([C@@H](C)CN(C)C)cc2)c2c1[nH]c(=O)c1sccc12 — inhibition (enzyme activity, inhibitor; 0.1 µM): 4.15%
CC(C)S(=O)(=O)c1ccc2nccc(Nc3ccc4sc(C5CCCC5)nc4c3)c2c1 — activity vs control (enzyme activity, inhibitor; 1 µM): 118%
C[C@H]1CC[C@H](n2c3cnccc3c3cnc(Nc4ccc5c(n4)CCN(C(=O)CO)C5)nc32)CC1 — remaining signal (cell-free assay; 1 µM): 100%
C#Cc1cnc(Nc2ccnc(CO)c2)nc1Nc1ccccc1S(C)(=O)=NC#N (centres unmarked) — remaining signal (cell-free assay; 1 µM): 100%
C1=C/COCc2cc(ccc2OCCN2CCCC2)Nc2nccc(n2)-c2cccc(c2)COC/1 — remaining binding (binding; 0.1 µM): 100%
C=CC(=O)N1CCC([C@@H]2CCNc3c(C(N)=O)c(-c4ccc(Oc5ccccc5)cc4)nn32)CC1 — inhibition (enzyme activity, inhibitor; 1 µM): 18%
CCCCC(=O)Nc1ccc(-c2ccc3ncn(CCC)c(=O)c3c2)cn1 — remaining binding (binding, competition with immobilised ligand; 0.5 µM): 100%
CO[C@@H]1[C@H](N(C)C(=O)c2ccccc2)C[C@H]2O[C@]1(C)n1c3ccccc3c3c4c(c5c6ccccc6n2c5c31)C(=O)NC4 — inhibition (enzyme activity, inhibitor; 1 µM): 73%
CN1CCN(C(=O)c2ccc(NC(=O)Nc3ccc(N(C)c4ccnc(Nc5ccc(CS(C)(=O)=O)cc5)n4)cc3)cc2)CC1 — remaining binding (binding; 1 µM): 68%
